Bioassay records from PubChem.
PERK inhibitor: blocks human PERK kinase; Q9NZJ5; CHO PERK-DD fusion, SEAP luminescence translation reporter; inhibition, % at 5.6 µM; actives 0.17% (n = 220,000); AID 1416;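 active = inhibition above the mean inhibition of all tested compounds plus 3 SD, set separately per screening campaign, cut at about 2.9% in these data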;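 also: PERK kinase domain activated by AP20187 dimerizer at 100 nM; 0% = DMSO with dimerizer and 100% = rapamycin at 8.4 µM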
MDM2 E3 inh: Mdm2 E3 ligase (human) inhibition | signal enhancement, % at 5 µM | actives 0.11% (n = 210,000) | Q00987 | AID 1230 | cell-based MDM2 ubiquitination luciferase reporter, 2 h; 0 = plate control, 100 = twice control, blank-subtracted;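 active = signal enhancement of 30% or more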;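 also: luminescence tracks abundance of the self-degrading MDM2-luciferase fusion protein; higher signal means inhibition of MDM2 E3 ligase activity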
Target sequence (Q00987 whole entry, looked up, the tested form may be a part): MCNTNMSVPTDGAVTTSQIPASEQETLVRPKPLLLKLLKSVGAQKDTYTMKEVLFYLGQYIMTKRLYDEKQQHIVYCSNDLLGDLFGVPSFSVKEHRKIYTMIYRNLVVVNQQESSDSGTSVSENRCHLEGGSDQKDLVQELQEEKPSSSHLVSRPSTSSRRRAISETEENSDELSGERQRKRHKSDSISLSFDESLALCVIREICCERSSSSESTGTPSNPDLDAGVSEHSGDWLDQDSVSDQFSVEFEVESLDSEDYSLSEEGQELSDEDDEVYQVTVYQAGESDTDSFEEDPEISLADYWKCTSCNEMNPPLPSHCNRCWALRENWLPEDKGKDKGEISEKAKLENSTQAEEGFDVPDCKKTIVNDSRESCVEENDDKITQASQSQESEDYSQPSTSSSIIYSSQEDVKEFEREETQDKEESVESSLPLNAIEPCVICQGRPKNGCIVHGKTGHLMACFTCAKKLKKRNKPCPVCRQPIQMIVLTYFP
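System: stable MDM2–luciferase fusion reporter cells / Input: 2000 cells seeded into each well / Schedule: 4 h settle plus 2 h compound, 37 °C / Compound: single-point 5 µM / Buffer or medium: cells held in DMEM / Benchmarks: control and blank well means / Evaluation: percent signal gain over controls, blank-subtracted / Measured by: luciferase luminescence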
STAT1 activator: activators of IFN-gamma induced STAT1 signaling; AID 932; actives 2.6% (n = 200,000); NIH 3T3 STAT1-luciferase reporter, luminescence; 100% = IFN-gamma alone, no compound; activation (% of control), % at 5.5 µM;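 active = activation above the screen-wide mean activation plus 3 SD, cut at about 130% in these data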;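 also: raw ratio to IFN-gamma control signal so 100% means no change and 0% no light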
NF-kB neuron act: raises NF-kB expression in human neuronal cells. NF-kB reporter expression; active compounds read high. fold change at 12.5 µM. AID 1239. actives 1.6% (n = 190,000); in the data active = fold change above about 3.3
APP 5'UTR act: APP 5'UTR luciferase reporter activation. SH-SY5Y APP 5'UTR luciferase reporter, luminescence; zero percent = DMSO vehicle wells. activation, % at 2 µM. actives 1% (n = 190,000). AID 1276;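 active = activation above a set limit, based on mean plus 3 SD of controls, cut at about 140% in these data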
AHR activator: activators of human aryl hydrocarbon receptor | P35869 | AHR-responsive luciferase reporter cells, luminescence | activation, % at 5 µM | actives 2.5% (n = 320,000) | AID 2796; in the data active = activation above about 47%;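 also: 0% = vehicle wells and 100% = reference agonist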
Numbers without * were called inactive; . = no result given. This is a sample that favours compounds with a hit; in the whole collection about 4.5% have one here.

SMILES | PERK inhibitor | MDM2 E3 inh | STAT1 activator | NF-kB neuron act | APP 5'UTR act | AHR activator
NC(=O)Cn1cc(C(=O)COc2ccccc2)c2ccccc21 | 1 | -14 | 102 | 0.79 | 14 | 75*
Cc1cc(C)n2nc(SCC(=O)NC(=O)c3ccc(OC(F)F)cc3)nc2n1 | . | . | . | . | . | 0
Cc1cccc(-n2c(C)cc(/C=N\NC(=O)c3ccco3)c2C)c1 | 3 | -9 | 145* | 1.9 | 61 | 2
Cc1ccc(-c2cc(-c3ccc(C)cc3O)[nH]n2)cc1 | . | . | . | . | . | 68*
CCOc1ccc(CC2S/C(=N/N=C/c3ccco3)NC2=O)cc1 (stereo unspecified) | 2 | 9 | 102 | 1.4 | 1 | 2
Cc1ccc(OCc2cc(C(=O)N3CCN(CC(=O)NC(C)C)CC3)no2)cn1 | . | . | . | . | . | 1
CCCCN(CCCC)C(=O)CSc1nnc2n(C)c(=O)c3c4c(sc3n12)CCCC4 | -1 | 6 | 93 | 0.34 | -10 | .
CCOc1ccc(C(=O)Nc2ccc3c(c2)OCCO3)cc1[N+](=O)[O-] | 0 | -5 | 98 | 1.1 | 19 | -5
Fc1ccccc1N=C1NN=C(c2ccccc2)CS1 | 1 | -28 | 143* | 4.6* | 158* | 47
N#C/C(=C/c1ccc(N2CCCCC2)o1)c1cccc(F)c1 | -2 | -16 | 145* | 1.9 | -7 | 0
C=CCn1c(O)c(N=NC(=S)Nc2cccc(OC)c2)c2ccccc21 | -1 | -1 | 110 | 1.2 | -35 | 61*
CCOc1ncccc1C(=O)OCC(=O)Nc1ccc(-c2nc3ccc(C)cc3s2)cc1 | 0 | -32 | 117 | 3.5* | 164* | -3
COCCn1c(C)cc(C(=O)COC(=O)c2ccc(NC(=O)CC#N)cc2)c1C | 0 | -19 | 134* | 1.1 | 149* | -6
CC(C)CC1c2[nH]c3ccccc3c2CCN1C(=O)c1cnccn1 (stereo unspecified) | 0 | -12 | 146* | 3 | 90 | 16
N#Cc1c(NCCO)nc(NCc2ccccc2)c2c1CCN(Cc1ccccc1)C2 | 0 | 3 | 98 | 5.8* | -6 | 15
O=[N+]([O-])c1cccc(-c2nnc(-c3ccc4c(c3)OCO4)o2)c1 | 0 | -15 | 141* | 2.3 | 87 | 0
CCOC(=O)c1cc(C(C)=O)c(=O)[nH]c1C | 1 | -1 | 104 | 1.1 | 222* | 2
Fc1ccccc1CSc1nnc(-c2ccccc2)o1 | 0 | -21 | 145* | 5* | 139* | 1
Cc1ccc(C(=O)Nc2cccc(C(F)(F)F)c2)cc1NC(=O)c1c[nH]c2cc(C(F)(F)F)ccc2c1=O | . | . | . | . | . | 58*
CCc1ccc(NC(=S)Nc2ccc3[nH]c(=O)[nH]c3c2)cc1 | 3.0* | -4 | . | . | . | 0
C/C(=N\NC(=O)C(=O)Nc1cccc(C(F)(F)F)c1)c1ccc(Cl)s1 | 0 | -19 | 95 | 1.3 | 12 | -5
Cc1c(Cl)cccc1N1C(=O)CC(NNC(=O)c2ccc3c(c2)OCO3)C1=O (stereo unspecified) | . | . | . | . | . | -1
Cn1cccc1CNC(=O)Nc1ccc(Cl)cc1 | 0 | -16 | 117 | 1.1 | . | 75*
O=C(NCc1cccnc1)NC1(C(F)(F)F)Oc2ccccc2O1 | 0 | -9 | 103 | 3.5* | -15 | 2
c1csc(-c2nn3c(C4COc5ccccc5O4)nnc3s2)c1 (stereo unspecified) | 1 | -15 | 102 | 1.8 | 23 | 62*
SMILES | PERK inhibitor | MDM2 E3 inh | STAT1 activator | NF-kB neuron act | APP 5'UTR act | AHR activator
c1ccc2c(c1)CCN(c1nc3cc4c(cc3s1)OCCO4)C2 | -1 | -72 | 66 | 1.1 | 148* | 30
CC(C)N1CCC2(CC1)N=C(c1ccc3c(c1)OCO3)CC(c1cc(Cl)ccc1O)N2 (stereo unspecified) | 1 | -8 | 86 | 4.7* | 53 | 76*
O=C(NCCCN1CCCC1=O)c1ccc2c(c1)NC(=O)c1ccccc1S2 | 0 | 5 | 99 | 1.1 | 0 | 6
CSCCC(NC(=O)c1ccco1)C(=O)NC1CCC(C)CC1 (stereo unspecified) | . | . | . | . | . | 6
O=C(/C=C/c1ccco1)NC(=S)Nc1ccccc1N1CCOCC1 | -1 | -8 | 98 | 0.95 | 1 | 12
CCOc1ccc(S(=O)(=O)NCCC(=O)N2CC(C)OC(C)C2)cc1 (stereo unspecified) | . | . | . | . | . | 2
C=CCCC(=O)NC1CC(C)(C)Cc2c1cnn2-c1ccc(OC)cc1 (stereo unspecified) | . | . | . | . | . | 0
C/C(=N/NS(=O)(=O)c1ccc(Cl)cc1)c1ccncc1 | . | . | . | . | . | 2
